Reference: ChEMBL document CHEMBL1140057, “Design, synthesis, and evaluation of novel organophosphorus inhibitors of bacterial ureases” (J Med Chem, 2008)

Tests used:
[1] = Inhibition of Bacillus pasteurii CCM 2056 urease by steady state kinetic study; set-up: species or system Sporosarcina pasteurii
How it was run: (§1)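 Assay at 30 °C in 3 mM phosphate pH 7.0 with 2-100 mM urea. Ammonia read by Berthelot indophenol at 650 nm. Enzyme-inhibitor preincubated 30 min before urea, or diluted 30-fold from a concentrated mix. Ki* from linear regression, triplicates.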

[2] = Inhibition of Proteus vulgaris CCM 1956 urease by steady state kinetic study; how it was run: as §1
[3] = Inhibition of Klebsiella aerogenes urease
Urease = Urease (Helicobacter pylori, UniProt Q0PXQ5); assay: Inhibition of Helicobacter pylori urease
Urease, sequence (Q0PXQ5 whole entry): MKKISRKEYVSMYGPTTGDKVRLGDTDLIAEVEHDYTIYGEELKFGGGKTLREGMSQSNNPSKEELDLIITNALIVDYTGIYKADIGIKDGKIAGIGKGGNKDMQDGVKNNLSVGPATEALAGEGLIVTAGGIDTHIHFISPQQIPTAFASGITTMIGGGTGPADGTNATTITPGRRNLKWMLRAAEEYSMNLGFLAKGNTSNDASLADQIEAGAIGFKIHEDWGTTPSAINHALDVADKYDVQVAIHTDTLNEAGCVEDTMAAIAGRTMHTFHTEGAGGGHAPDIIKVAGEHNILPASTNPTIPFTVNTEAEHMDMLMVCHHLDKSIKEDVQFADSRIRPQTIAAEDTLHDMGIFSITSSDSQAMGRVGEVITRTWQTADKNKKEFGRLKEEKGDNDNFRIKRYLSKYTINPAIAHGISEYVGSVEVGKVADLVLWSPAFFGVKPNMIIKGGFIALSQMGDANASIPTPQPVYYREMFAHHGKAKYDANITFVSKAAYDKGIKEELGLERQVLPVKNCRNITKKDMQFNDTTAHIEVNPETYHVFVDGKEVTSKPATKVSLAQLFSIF

## CP(=O)(O)CNC(=O)OCc1ccccc1
[1]
  IC50: 123 µM
  Ki: 43 µM
[2]
  IC50: 319 µM
  Ki: 65 µM

## NP(N)(=O)Oc1ccccc1 [PHENYL PHOSPHORDIAMIDATE]
[1]
  Ki: 0.0006 µM

## CP(=O)(O)CNC(=O)[C@@H](N)COCc1ccccc1
[1]
  IC50: 80 µM
  Ki: 25 µM
[2]
  IC50: 183 µM
  Ki: 32.6 µM

## CC(C)[C@H](N)C(=O)NCP(C)(=O)O
[1]
  IC50: 485 µM
  Ki: 120 µM
[2]
  IC50: 617 µM
  Ki: 208 µM

## CP(O)(=S)CNC(=O)OCc1ccccc1 (configuration not stated)
[1]
  IC50: 112 µM
  Ki: 17.5 µM
[2]
  IC50: 158 µM
  Ki: 14 µM

## CP(=O)(O)CNC(=O)CN
[1]
  IC50: 60 µM
  Ki: 21 µM
[2]
  IC50: 86 µM
  Ki: 30 µM

## CP(O)(=S)CNC(=O)CNC(=O)OCc1ccccc1 (configuration not stated)
[1]
  IC50: 1.8 µM
  Ki: 0.17 µM
[2]
  IC50: 3.1 µM
  Ki: 0.45 µM

## CP(=O)(O)CN [AMINOMETHYL(METHYL)PHOSPHINIC ACID]
[1]
  IC50: 1100 µM
  Ki: 340 µM
[2]
  IC50: 2530 µM
  Ki: 425 µM

## CNCP(C)(=O)O [METHYL((METHYLAMINO)METHYL)PHOSPHINIC ACID]
[1]
  IC50: 60 µM
  Ki: 18 µM
[2]
  IC50: 153 µM
  Ki: 27 µM

## CC(=O)NO [ACETOHYDROXAMIC ACID]
[3]
  Ki: 2.6 µM

## CP(=O)(O)CNC(=O)[C@@H](N)Cc1ccccc1
[1]
  IC50: 600 µM
  Ki: 215 µM
[2]
  IC50: 754 µM
  Ki: 176 µM

## NCC(=O)NCC(=O)NO
Urease
  IC50: 0.79 µM

## CP(=O)(O)CNC(=O)[C@@H](N)CO
[1]
  IC50: 150 µM
  Ki: 37 µM
[2]
  IC50: 342 µM
  Ki: 41 µM

## CP(=O)(O)CNC(=O)CNC(=O)OCc1ccccc1
[1]
  IC50: 450 µM
  Ki: 135 µM
[2]
  IC50: 640 µM
  Ki: 178 µM
